Values after ≈ are worked out from the molar mass of the structure shown.
How the values were obtained:
C. albicans = experiment: Antifungal MIC, liquid growth inhibition; assay type: cell-based; settings: Candida albicans, 24 h, read-out: Antifungal activity, MIC90
Outline: (§1)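 Clinical isolates from patient specimens, one isolate per patient. Yeasts were grown in YPD at 37 °C for 16 h with 150 rpm shaking, then subcultured to OD 0.3. Inoculum was set to 0.5 McFarland and diluted 1:500 in RPMI 1640 […]. CLSI broth microdilution used final compound concentrations of 256–0.125 µg/mL. MIC90 is the concentration inhibiting 90% of the strains tested per species.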

C. tropicalis = experiment: Antifungal MIC, liquid growth inhibition; assay type: cell-based; settings: Candida tropicalis, 24 h, read-out: Antifungal activity, MIC90
Outline: as §1

C. neoformans = experiment: Antifungal MIC, liquid growth inhibition; assay type: cell-based; settings: Cryptococcus neoformans, 24 h, read-out: Antifungal activity, MIC90
Outline: as §1

PAMPA = assay type: in vitro ADME; settings: for Papp at 5 h, 500 µM: pH 7.4

SMILES	MIC90 (C. albicans)	MIC90 (C. tropicalis)	MIC90 (C. neoformans)	Papp at 5 h, 500 µM (PAMPA)	Membrane retention (PAMPA; phosphatidylcholine in dodecane, pH 7.4, 5 h, r.t.)
OC(Cn1cncn1)(Cn1cncn1)c1ccc(F)cc1F [F, Fluconazole]	2 µg/mL (≈ 6.53 µM)	2 µg/mL (≈ 6.53 µM)	2 µg/mL (≈ 6.53 µM)		
Cn1c(=O)c2c(ncn2C)n(C)c1=O [Caffeine]				1.84 ×10⁻⁶ cm/s	3.2%
O=C(N[C@H](CO)[C@H](O)c1ccc([N+](=O)[O-])cc1)C(Cl)Cl [Chloramphenicol]				0.3 ×10⁻⁶ cm/s	
